Our source for the Activity, inhibition and IC50 values is ChEMBL document CHEMBL1147848, “1-(5-Carboxy- and 5-carbamoylindol-1-yl)propan-2-ones as inhibitors of human cytosolic phospholipase A2alpha: bioisosteric replacement of the carboxylic acid and carboxamide moiety” (Bioorg Med Chem, 2007).

Molecules are shown by their SMILES. pIC50: −log10 of the molar value. Active and inactive are the calls of the source. No cut-off for these calls is given here.

In the first assay the target is T1, Cytosolic phospholipase A2 (Homo sapiens) (UniProt P47712).
T1 sequence (whole entry): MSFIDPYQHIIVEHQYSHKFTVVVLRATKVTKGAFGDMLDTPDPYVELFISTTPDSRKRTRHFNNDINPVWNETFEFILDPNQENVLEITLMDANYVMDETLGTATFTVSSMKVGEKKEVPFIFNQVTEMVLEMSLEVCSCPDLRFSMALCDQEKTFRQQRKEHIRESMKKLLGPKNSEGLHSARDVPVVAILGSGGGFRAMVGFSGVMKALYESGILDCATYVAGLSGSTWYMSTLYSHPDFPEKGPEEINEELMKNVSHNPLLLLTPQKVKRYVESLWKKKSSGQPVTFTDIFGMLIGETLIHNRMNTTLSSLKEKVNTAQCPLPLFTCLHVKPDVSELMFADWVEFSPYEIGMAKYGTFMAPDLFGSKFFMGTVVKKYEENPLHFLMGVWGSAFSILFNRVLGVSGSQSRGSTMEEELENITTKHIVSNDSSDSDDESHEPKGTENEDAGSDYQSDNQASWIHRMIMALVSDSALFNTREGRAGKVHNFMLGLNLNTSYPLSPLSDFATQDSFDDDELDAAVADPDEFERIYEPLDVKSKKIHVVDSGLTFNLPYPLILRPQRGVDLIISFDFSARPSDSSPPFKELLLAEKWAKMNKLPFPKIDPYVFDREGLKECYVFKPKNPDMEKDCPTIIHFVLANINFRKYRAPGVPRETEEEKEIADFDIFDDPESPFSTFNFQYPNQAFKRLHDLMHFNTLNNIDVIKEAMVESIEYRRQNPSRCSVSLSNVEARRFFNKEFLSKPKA
As to the kind of experiment: Inhibition of human platelet cPLA2-alpha assessed as arachidonic acid release at 10 uM by vesicle assay. In short, it runs like this: (§1)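 cPLA2α isolated from human platelets. Highest test concentration 10 µM, kept low to limit inhibitor mole fraction in the interface. Incubated 60 min. Released arachidonic acid is cleaned up by solid-phase extraction, then quantified by reversed-phase HPLC with UV detection at 200 nm.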
Take `CCCCCCCCc1ccc(OCC(=O)Cn2ccc3cc(-c4nc(CC)no4)ccc32)cc1`: the result was inactive.

The term inhibition denotes how much of the control response was suppressed. `CCCCCCCCc1ccc(OCC(=O)Cn2ccc3cc(/C=C4\SC(=O)NC4=O)ccc32)cc1`: the inhibition is 29%.

Turning to `CCCCCCCCc1ccc(OCC(=O)Cn2ccc3cc(-c4nc(Cc5ccccc5)no4)ccc32)cc1`, the result was inactive.

The target of a further assay is T2, Cytosolic phospholipase A2 (Homo sapiens, UniProt P47712).
T2 sequence (P47712 whole entry): T1 sequence (whole entry)
Put plainly: Inhibition of human platelet cPLA2-alpha assessed as arachidonic acid release by vesicle assay. In short, it runs like this:
as §1
As usually defined, the pIC50 is the negative decadic logarithm of the IC50, by convention in mol/L. Turning to `CCCCCCCCc1ccc(OCC(=O)Cn2ccc3cc(-c4nnn[nH]4)ccc32)cc1`, the pIC50 was 5.96. Consider `CCCCCCCCc1ccc(OCC(=O)Cn2ccc3cc(-c4noc(=O)[nH]4)ccc32)cc1`, for which the pIC50 was 5.46. Turning to `CCCCCCCCc1ccc(OCC(=O)Cn2ccc3cc(C(=O)NC)ccc32)cc1`, the pIC50 is 6.43. In the case of `CCCCCCCCc1ccc(OCC(=O)Cn2ccc3cc(C(=O)N(C)C)ccc32)cc1`, the pIC50 was 6.08. On the same count and under the same terms, the value for `CCCCCCCCc1ccc(OCC(=O)Cn2cc(C(=O)OC)c3cc(C(=O)O)ccc32)cc1` was 8.30. On the same count and under the same terms, the value for `CCCCCCCCc1ccc(OCC(=O)Cn2ccc3cc(S(=O)(=O)N(C)C)ccc32)cc1` was 6.30; that for `CCCCCCCCc1ccc(OCC(=O)Cn2ccc3cc(S(=O)(=O)NC)ccc32)cc1` was 6.51; that for `CCCCCCCCc1ccc(OCC(=O)Cn2ccc3cc(C(=O)N4CCOCC4)ccc32)cc1` was 6.30. Same read-out and setting: the value for `CCCCC/C=C\C/C=C\C/C=C\C/C=C\CCCC(=O)C(F)(F)F` [ARACHIDONYL TRIFLUOROMETHYLKETONE] was 5.64; that for `CCCCCCCCc1ccc(OCC(=O)Cn2ccc3cc(S(N)(=O)=O)ccc32)cc1` was 6.41.
